According to ChEMBL document CHEMBL2396589, “Remarkable antioxidant properties of a series of hydroxy-3-arylcoumarins” (Bioorg Med Chem, 2013):

What was measured:
[1] = Antioxidant activity assessed as superoxide radical scavenging activity at 30 uM by cyclic voltammetric analysis; format: functional
Summary of the method: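 Cyclic voltammetry was run at room temperature with a three-electrode cell in DMSO, with compound at 30 µM final. Scavenging (%) was calculated as [(Ipc blank − Ipc aox)/Ipc blank] × 100 from the cathodic peak current without and with compound. Three replicates; significance was set at p < 0.05.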

[2] = system: Radical scavenging activity; test: Antioxidant activity assessed as DPPH radical scavenging activity at 1 mM after 5 mins by ESR spectrometric analysis; format: functional
Summary of the method: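 Reaction mixtures held DPPH and test compound, each at 1.0 mM, both made up in acetonitrile. A control lacked compound. ESR signal was recorded 5 min after mixing at 9.81 GHz with 20 mW microwave power, 0.95 G modulation amplitude and 59 db receiver gain. Values are given as % DPPH scavenging.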

[3] = Antioxidant activity assessed as hydroxyl radical scavenging activity at 4 mM after 5 mins by ESR spectrometric analysis; format: functional
Summary of the method: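 Hydroxyl radicals came from a non-catalytic Fenton-type system: DMF, NaOH (3 mM), DMPO spin trap (30 mM final) and 30% H2O2, with compound at 4 mM final. The DMPO-OH adduct was read by X-band ESR (9.7 GHz) at room temperature 5 min after mixing. A control without antioxidant was included. Values are given as % scavenging.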

[4] = Antioxidant activity assessed as inhibition of AAPH-induced peroxyl radical formation at 0.3 to 2 uM preincubated for 15 mins followed by AAPH addition measured every 1 min for 120 mins by ORAC-FL assay relative to trolox; format: functional
Summary of the method: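 Fluorescein (70 nM final) and compound (0.3–2 µM, in methanol) were mixed in 75 mM sodium phosphate pH 7.4 and pre-incubated 15 min at 37 °C. AAPH (18 mM final) was then added. Fluorescence (ex 485, em 528 nm) was read every minute for 120 min. Net AUC was taken after subtracting a methanol blank and expressed relative to trolox. Triplicates, at least three independent assays.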

[5] = Antioxidant activity assessed as inhibition of AAPH-induced peroxyl radical formation by ORAC-FL assay relative to trolox; format: functional
Summary of the method: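 Peroxyl scavenging in 75 mM sodium phosphate buffer pH 7.4 with fluorescein (70 nM final), using test compounds in methanol from 0.3 to 2 units. The mix was pre-incubated 15 min at 37 °C, then AAPH (18 mM final) was added. Fluorescence (ex 485, em 528 nm) was read every 1 min for 120 min. Net AUC was taken against a methanol blank and expressed relative to trolox standards. Triplicates, ≥3 independent runs.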

[6] = system: Radical scavenging activity; test: Antioxidant activity assessed as DPPH radical scavenging activity measured at 5 mins by ESR spectrometric analysis

Compound | Activity [1] | Activity [2] | Activity [3] | fold change (FC) [4] | fold change (FC) [5] | Activity [6]
Cc1ccc(-c2cc3cccc(O)c3oc2=O)cc1 | 17.4% | 28.6% | 16% | 6.3 | – | –
Cc1cccc2cc(-c3ccc(O)c(O)c3)c(=O)oc12 | 77.3% | 66.7% | 100% | 5.7 | – | –
Cc1ccc2oc(=O)c(-c3ccc(O)c(O)c3)cc2c1 | 28.9% | 28.3% | 6.05% | 5.3 | – | –
O=c1c(O)c(-c2ccc(O)c(O)c2)oc2cc(O)cc(O)c12 | – | – | – | – | 7.28 | 20%
Cc1cccc2cc(-c3cc(O)c(O)c(O)c3)c(=O)oc12 | 76.5% | 100% | 100% | 5.3 | – | –
Oc1cc(O)c2c(c1)OC(c1ccc(O)c(O)c1)C(O)C2 (stereo not given) | – | – | – | – | 6.76 | 44.5%
Cc1cccc2cc(-c3cc(O)cc(O)c3)c(=O)oc12 | 22.6% | 11.2% | 75% | 5.5 | – | –
Cc1ccc2oc(=O)c(-c3ccc(O)cc3)cc2c1 | 17.4% | 27.7% | 100% | 6.1 | – | –
O=c1oc2c(O)cccc2cc1-c1ccc(O)cc1 | 71.5% | 65.9% | 100% | 13.5 | – | –
Cc1ccc2oc(=O)c(-c3ccccc3O)cc2c1 | 25% | 10.6% | 100% | 8.4 | – | –
Cc1ccc2oc(=O)c(-c3cccc(O)c3)cc2c1 | 17.5% | 3.4% | 5.2% | 6.7 | – | –
